Experimental data pooled from the literature.
Protocols differ between the studies behind these lines.
MALT1: Mucosa-associated lymphoid tissue lymphoma translocation protein 1 (MALT1, Homo sapiens, UniProt Q9UDY8)
CDK15: Cyclin-dependent kinase 15 (CDK15, Homo sapiens, UniProt Q96Q40)
WNK1: Serine/threonine-protein kinase WNK1 (WNK1, Homo sapiens, UniProt Q9H4A3)

Structure (SMILES) | target | test | conditions | quantity | value
CCN(CC)CCCC[C@H](NC(=O)[C@H](CC(C)C)NC(=O)[C@H](C)NC(=O)[C@H](Cc1ccccc1)NC(=O)c1ccc(C(C)(C)C)cc1)C(=O)N[C@@H](CO)C(=O)OC | ATPase family AAA domain-containing protein 2B (ATAD2B, Homo sapiens, UniProt Q9ULI0) | thermal stability, DSF | 25 µM | ΔTm | 0 °C
C[C@@H](NC(=O)[C@@H](N)Cc1ccc(O)cc1)C(=O)N[C@@H](Cc1ccccc1)C(=O)NCC(=O)N[C@@H](Cc1ccc(O)cc1)C(=O)N1CCC[C@H]1C(=O)N[C@@H](CCCCN)C(=O)N[C@@H](CSC1CC(=O)N(CCCCCNC(=O)c2ccc(C3=c4cc5c(cc4Oc4cc6c(cc43)C(CS(=O)(=O)[O-])=CC(C)(C)N6C)=[N+](C)C(C)(C)C=C5CS(=O)(=O)O)c(C(=O)O)c2)C1=O)C(N)=O (stereo partly shown) | Mu-type opioid receptor (Oprm1, Mus musculus, UniProt P42866) | binding | – | koff | 0.068 s⁻¹
CCCCCn1nc(C(=O)N[C@H](C(N)=O)C(C)C)c2ccccc21 | Cannabinoid receptor 1 (CNR1, Homo sapiens, UniProt P21554) | calcium signal, agonist, fluorescence | – | Emax | 116%
COc1cc(Cl)c(C(=O)N[C@@H](CN[C@H]2CC[C@@H](N)CC2)Cc2ccc(C#N)cc2)cc1-c1ccc(CN[C@H](C)c2ccc(C)cc2)o1 | Serine/threonine-protein kinase Nek3 (NEK3, Homo sapiens, UniProt P51956) | enzyme activity, inhibitor | 1 µM | remaining activity | 107%
[H]/N=C(/N)c1ccc(NCc2nc3cc(C(=O)N(CCC(=O)O)c4ccccn4)ccc3n2C)cc1 | Vitamin K-dependent protein C (PROC, Homo sapiens, UniProt P04070) | enzyme activity, inhibitor | 0.2 µM | inhibition | 16%
CN(CCN1CCC(OC(=O)Nc2ccccc2-c2ccccc2)CC1)C(=O)c1ccc(CN2CCC(C(N)=O)CC2)cc1 | Endothelin-1 receptor (EDNRA, Homo sapiens, UniProt P25101) | ligand displacement, radioligand | 1 µM | inhibition | 23%
CN(C)C(=O)COC(=O)Cc1ccc(OC(=O)c2ccc(NC(=N)N)cc2)cc1 | MALT1 | enzyme activity, inhibitor | 10 µM | inhibition | 48%
Cc1nn(C)cc1-c1nc2c(N3CCN(Cc4ccc(Cl)cc4)CC3)c(Cl)cnc2[nH]1 | Phosphatidylinositol 4-phosphate 3-kinase C2 domain-containing subunit beta (PIK3C2B, Homo sapiens, UniProt O00750) | binding, competition with immobilised ligand | 1 µM | remaining binding | 100%
CC(C)[C@H](NC(=O)OCc1ccccc1)C(=O)N[C@@H](CCCN=C(N)N)C(=O)N1CCC[C@H]1C(=O)N[C@@H](CCCN=C(N)N)C(=O)CF | MALT1 | enzyme activity, inhibitor | 10 nM | inhibition | 56%
Fc1cccc(-n2cnc3c(NCc4nc5c(F)c(F)ccc5[nH]4)nc(N4CCOCC4)nc32)c1 | CDK15 | binding, competition with immobilised ligand | 10 µM | binding vs control | 20%
COc1ncccc1-c1cnn2ccc(N3CCN(C(=O)OC(C)C)CC3)nc12 | WNK1 | binding, competition with immobilised ligand | 1 µM | remaining binding | 74%
O=[N+]([O-])c1cccc2[nH]c(CNc3nc(N4CCOCC4)nc4c3ncn4-c3ccsc3)nc12 | CDK15 | binding, competition with immobilised ligand | 10 µM | binding vs control | 47%
Nc1ncc(-c2nc(N3CCOCC3)nc(N3CCOCC3)n2)c(C(F)F)n1 | WNK1 | binding, competition with immobilised ligand | 10 µM | remaining binding | 57%
